Here are results for one compound from ChEMBL document CHEMBL4406881, “Design, synthesis and biological evaluation of benzoylacrylic acid shikonin ester derivatives as irreversible dual inhibitors of tubulin and EGFR” (Bioorg Med Chem, 2019).

In data set [1] the test system is A549. The experiment in a line: Induction early apoptosis in human A549 cells assessed as increase in ROS generation after by flow cytometric analysis. Type of data set: functional, cell-based. Put shortly: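 Intracellular ROS measured in A549 cells seeded to about 75% confluence. After treatment, cells were stained with ROS detection solution at 37 °C for 20 min, washed three times in serum-free medium, and analysed by flow cytometry.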
(A flow cytometer gives signals particle by particle.)

Data set [2] deals with A549. The experiment in a line: Cell cycle arrest in human A549 cells assessed as accumulation at G1 phase at 2 uM after 24 hrs by RNAse A/ PI staining based flow cytometric analysis (reference value: 73.30%). In kind it is functional. Put shortly: (§1)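 A549 cells at 5.0×10^4 per well were grown 12 h at 37 °C. Treatment was 0, 2, 4 or 8 µM for 24 h, or 8 µM for 0, 12, 24 or 36 h. Cells were fixed in 70% ethanol at −20 °C for at least 12 h, then stained in PBS with 0.1 mg/mL RNase A and 5 µg/mL PI. At least 10,000 events per sample were collected by flow cytometry to give G0/G1, S and G2/M percentages.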

A further data set concerns the target Tubulin (Homo sapiens) (UniProt P68371+Q9H4B7+P0DPH7+P68366+Q13509+Q71U36+P04350+Q3ZCM7+P07437+P68363+Q9BQE3+Q6PEY2+Q13885+Q9BVA1+Q9BUF5). As to the kind of experiment: Induction of tubulin depolymerization in human A549 cells at 4 to 8 uM after 24 hrs by DAPI staining based fluorescence microscopic analysis. In kind it is cell-based. Put shortly: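 Cells were fixed in 4% paraformaldehyde, permeabilised with 1% Triton, and blocked with 5% BSA. Staining used anti-tubulin (1:200) overnight, then Cy3 anti-mouse IgG (1:1500) 1 h, then DAPI 1 µg/mL. Imaging by confocal microscopy.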

Data set [3] relates to A549. The experiment in a line: Inhibition of Wnt/beta-catenin signaling pathway in human A549 cells assessed as reduction in beta-catenin expression in cytoplasm by Western blot analysis. Type of data set: cell-based. The essentials: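 A549 cells in 6-well plates were lysed in RIPA buffer with protease inhibitors on ice for 30 min and cleared at 4 °C. Protein was quantified by BCA, run on SDS-PAGE and transferred to PVDF. Membranes were blocked with milk, probed with primary antibody (1:1000) overnight at 4 °C, then secondary antibody (1:3000-1:5000) 1 h at RT. Detection by ECL; band densitometry normalised to GAPDH (β-actin also used). Three independent experiments.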

A further data set relates to MCF7. The experiment in a line: Antiproliferative activity against human MCF7 cells assessed as reduction in cell viability after 24 hrs by MTT assay. In kind it is functional, cell-based. Particulars: MCF7, 24 h. The essentials:
(§2)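 MTT colorimetric assay. Cells in log phase in medium with 10% FBS were seeded at 10⁴ cells/well and left overnight at 37 °C, 5% CO₂ to reattach. Compounds were added at 0.1, 1, 10 and 100 μM in 10% FBS for 24 h. IC50 reported as mean ± SD of three independent experiments.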
(In general: Formazan colour is commonly taken as a measure of viable cells.)

The test system of a further data set is HeLa. As to the kind of experiment: Antiproliferative activity against human HeLa cells assessed as reduction in cell viability after 24 hrs by MTT assay. In kind it is functional, cell-based. Put shortly: as §2
Data set [4] deals with A549. As to the kind of experiment: Induction of apoptosis in human A549 cells assessed as late apoptotic cells at 8 uM after 12 hrs by Annexin-V/PI staining based flow cytometry analysis (reference value: 6.55%). Type of data set: functional. The essentials:
(§3)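 A549 cells seeded overnight at 37 °C, 5% CO2, then exposed to 0, 2, 4, 8 or 12 µM for 24 h (dose series) or 8 µM for 0, 12, 24, 36 h (time series). Harvested, PBS-washed, stained with Annexin V-FITC and PI in binding buffer 15 min at room temperature in the dark, analysed by flow cytometry; three independent experiments.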

The test system of data set [5] is A549. As to the kind of experiment: Induction of apoptosis in human A549 cells assessed as high mitochondrial membrane potential at 8 uM after 12 hrs by JC-1 staining-based flow cytometric analysis (reference value: 90.6%). In kind it is functional. Put shortly: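 JC-1 staining of A549 cells treated for 12 h. CCCP-treated wells, 20 min at 37 °C, served as positive control. Collected cells were incubated with JC-1 solution at 37 °C for 30 min, washed, and analysed by flow cytometry for the fraction with high ΔΨm and for PI-positive cells. Results are mean ± S.E.M. of three replicates.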

Data set [6] relates to A549. As to the kind of experiment: Induction of apoptosis in human A549 cells assessed as early apoptotic cells at 4 uM after 24 hrs by Annexin-V/PI staining based flow cytometry analysis (reference value: 1.15%). Type of data set: functional.
The subject of data set [7] is A549. As to the kind of experiment: Induction of apoptosis in human A549 cells assessed as low mitochondrial membrane potential at 12 uM after 12 hrs by JC-1 staining-based flow cytometric analysis (reference value: 6.3%). In kind it is functional.
The test system of data set [8] is A549. The experiment in a line: Induction of apoptosis in human A549 cells assessed as viable cells at 8 uM after 36 hrs by Annexin-V/PI staining based flow cytometry analysis (reference value: 88.4%). Particulars: A549, 36 h, read-out: Activity. Type of data set: functional. Put shortly: as §3
For data set [9], the system named is A549. As to the kind of experiment: Induction of apoptosis in human A549 cells assessed as early apoptotic cells at 8 uM after 36 hrs by Annexin-V/PI staining based flow cytometry analysis (reference value: 2.02%). In kind it is functional.
The subject of data set [10] is A549. As to the kind of experiment: Antitumor activity against ip dosed human A549 cells xenografted in Balb/c mouse assessed as inhibition of tumor growth administered once every two days for 32 days measured for every 2 days. Type of data set: functional, organism-based. The essentials: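 Female BALB/c nude mice, 5-6 weeks old, injected in the flank with 6×10^6 A549 cells in 0.1 mL ice-cold PBS. After two weeks, tumours averaging 90 mm³ were allocated by volume to 5 groups of n = 8. Drugs in DMSO were given ip once every two days, 16 doses in total; a DMSO vehicle group served as control. Tumour volume (L×S²/2) and body weight were recorded every two days; mice were killed on day 32.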
Background: A xenograft is tissue or cells of one species grown in another, often human tumour cells in immunodeficient mice.

In data set [11] the test system is A549. As to the kind of experiment: Cell cycle arrest in human A549 cells assessed as accumulation at G2/M phase at 8 uM after 36 hrs by RNAse A/ PI staining based flow cytometric analysis (reference value: 12.65%). Type of data set: functional. Put shortly: as §1
Data set [12] in a line: Cytotoxicity against human LO2 cells assessed as reduction in cell viability after 24 hrs by MTT assay. In kind it is cell-based, L02. The essentials: as §2
Data set [13] relates to A549. As to the kind of experiment: Induction of apoptosis in human A549 cells assessed as caspase-3 cleavage expression at 2 to 8 uM after 24 hrs by Western blot analysis. Type of data set: functional, cell-based. Put shortly: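 Western blot of A549 cells treated for 24 h. Lysates in RIPA buffer were run on SDS-PAGE and transferred to PVDF. Primary antibody at 1:1000 overnight at 4 °C, secondary antibody at 1:3000-1:5000 for 1 h, ECL detection. Densitometry was normalised to GAPDH; mean ± S.E.M. from three independent experiments.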

Data set [14] concerns A549. As to the kind of experiment: Induction of apoptosis in human A549 cells assessed as early apoptotic cells at 8 uM after 24 hrs by Annexin-V/PI staining based flow cytometry analysis (reference value: 2.02%). In kind it is functional.
For data set [15], the system named is A549. As to the kind of experiment: Cell cycle arrest in human A549 cells assessed as accumulation at G1 phase at 8 uM after 24 hrs by RNAse A/ PI staining based flow cytometric analysis (reference value: 73.30%). In kind it is functional. Put shortly: as §1
Data set [16] has as its system A549. As to the kind of experiment: Induction of apoptosis in human A549 cells assessed as late apoptotic cells at 12 uM after 24 hrs by Annexin-V/PI staining based flow cytometry analysis (reference value: 5.69%). Type of data set: functional.
Data set [17] relates to A549. As to the kind of experiment: Induction of apoptosis in human A549 cells assessed as late apoptotic cells at 8 uM after 24 hrs by Annexin-V/PI staining based flow cytometry analysis (reference value: 6.55%). Type of data set: functional. Put shortly:
as §3

Active and inactive are the calls of the source. The rule behind the calls is not given here.

With `CC(C)=CC[C@@H](OC(=O)/C=C\C(=O)c1ccc(F)cc1)C1=CC(=O)c2c(O)ccc(O)c2C1=O`, the Activity result is “Dose-dependent effect” in the data set on A549 [1]; 61.67% in the data set with A549 [2]; 10% with A549 [4]; 55.8% with A549 [5]; 17.6% in the data set with A549 [6]; 58.7% in the data set on A549 [7]. Also, the Activity in the data set on A549 [9] is 43.8%; with A549 [10], “Dose-dependent effect”; with A549 [11], 46.55%; in the data set on A549 [14], 31.7%; with A549 [15], 47.33%; in the data set with A549 [16], 38.1%. In the data set on A549 [17], the Activity is listed as 27.5%. Moreover, the outcome on Tubulin (Homo sapiens) and in the data set on A549 [13] was Active. Further, in the data set with A549 [3], the inhibition result was “Dose-dependent effect”. Also, the half-inhibitory concentration (IC50) (commonly the concentration that inhibits the measured activity by half) was 8.9 µM with MCF7 and 7.93 µM with HeLa. In the data set with A549 [8], the viability at 8 µM is 12.2%. Besides, the CC50 (commonly the concentration that lowers cell viability or growth by half) at 24 h in data set [12] came to 89.2 µM.
